Screening results as filed in PubChem.
The list is not random: actives were taken first. Their share in the collection is about 1.7%.
Scp-1 inhibitor: blocks human Scp-1 phosphatase activity; Q9GZU7; Recombinant Scp1, phosphopeptide, malachite green phosphate absorbance; inhibition, % at 20 µM; 340,000 compounds, 0.88% hits;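 active means inhibition above about 50% at 20 µM, limit read from the data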;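 further: plate controls were DMSO wells with enzyme for no effect and wells lacking enzyme for full effect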
Target sequence (Q9GZU7 76-261 limits assumed): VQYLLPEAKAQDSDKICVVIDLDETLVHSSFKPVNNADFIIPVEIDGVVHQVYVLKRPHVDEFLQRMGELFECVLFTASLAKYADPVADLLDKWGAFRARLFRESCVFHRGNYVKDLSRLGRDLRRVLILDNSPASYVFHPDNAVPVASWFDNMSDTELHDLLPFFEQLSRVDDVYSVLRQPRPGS
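Material – SCP-1 phosphatase catalytic domain, residues 76-261 · Buffer or medium – Acidic Tris acetate buffer with magnesium and detergent · Also added – Phospho 17-mer peptide substrate · Compound – single 20 µM dose, 1% DMSO · Times – 45 min room-temperature reaction, 5 min colour, 30 min stabiliser · Technique – Phosphate-binding colour reagent, absorbance read at 630 nm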
LMPTP inh: LMPTP (human) inhibition | inhibition, % at 20 µM | recombinant LMPTP-A, OMFP fluorogenic substrate, fluorescence intensity | AID 651560 | 360,000 compounds, 0.22% hits | P24666;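 active means compounds that cut the enzyme signal by at least half of the control window in the single-dose screen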;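 further: plate controls were DMSO wells with enzyme plus substrate for no effect and substrate without enzyme for full effect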
Target sequence (P24666 whole entry, looked up): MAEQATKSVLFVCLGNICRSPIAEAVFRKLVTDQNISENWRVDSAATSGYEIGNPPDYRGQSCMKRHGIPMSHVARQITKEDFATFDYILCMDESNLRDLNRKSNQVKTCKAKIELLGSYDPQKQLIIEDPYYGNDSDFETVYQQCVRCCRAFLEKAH
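Test system – LMPTP-A phosphatase enzyme · Quantity – 0.625 nM LMPTP-A final · Reagent – OMFP substrate, 400 µM final · Dosing – one test concentration per compound, 20 µM, with 3% DMSO overall · Timing – 50 min enzyme reaction at room temperature, protected from light · Detection – fluorescence intensity · Controls – substrate-only low control, DMSO enzyme-plus-substrate high control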
SUMO1-SIM PPI: alters human SUMO1 binding to SIM partners; P63165; SUMO1 binding to a labelled peptide, TR-FRET, 1 h; inhibition, % at 20 µM; 360,000 compounds, 0.33% hits; AID 602429; in the data active means inhibition above about 37%
Target sequence (P63165 whole entry, looked up): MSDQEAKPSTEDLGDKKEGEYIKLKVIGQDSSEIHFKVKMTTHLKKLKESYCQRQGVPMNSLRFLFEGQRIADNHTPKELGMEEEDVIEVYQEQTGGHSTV
DNMT1 block: blocks human DNA methyltransferase DNMT1 | inhibition (reported as % activation of signal), % at 10 µM | 360,000 compounds, 0.83% hits | AID 588458 | P26358 | DNMT1 molecular beacon, Hinp1I cleavage, fluorescence; in the data active means inhibition above about 50%
STEP block: inhibitors of human striatal-enriched phosphatase STEP; P54829; recombinant STEP, OMFP fluorogenic substrate, fluorescence; inhibition, % at 20 µM; 360,000 compounds, 0.25% hits;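 active means inhibition at 20 µM, scaled per plate between control wells, above about 37%, limit read from the data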;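 further: 0% = DMSO with enzyme and substrate and 100% = substrate only without enzyme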
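System: STEP phosphatase, cell-free reaction; Buffer or medium: Bis-Tris pH 6.0 buffer with DTT, detergent; Incubation: 20 min at room temperature, dark; Measured by: fluorescence, 480/540 nm.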
Scp-1 conf: confirmation of human Scp-1 phosphatase inhibitors; shares compounds with Scp-1 inhibitor; recombinant SCP-1 catalytic domain, phosphate release, malachite green absorbance; inhibition, % at 20 µM; 2,500 compounds, 61% hits; AID 540281;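 further: plate controls were DMSO with enzyme for no effect and buffer wells lacking enzyme for full effect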
MG interference: interferes with malachite green readout, flagging false Scp-1 hits; Colorimetric interference counterscreen, malachite green absorbance 630 nm; shares compounds with Scp-1 inhibitor; 2,500 tested, under 10 active; apparent inhibition (interference), % at 20 µM;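 further: compounds added after enzyme reaction finished so only phosphate colour detection is probed; plate controls were DMSO wells with completed Scp-1 reaction for no effect and substrate wells lacking enzyme for full effect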
Scp-1 Tm shift: Scp-1 (human) binding by thermal shift; shares compounds with Scp-1 inhibitor; Recombinant SCP1, Sypro Orange thermal shift Tm; AID 540329; 1,500 compounds, 25% hits; thermal shift relative to vanadate control, % at 40 µM;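 active means substances whose mean melting-temperature shift, as a percentage of the reference inhibitor's shift, reaches about 5.3%, limit read from the data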;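 further: 0% = Tm of DMSO wells and 100% = Tm with sodium orthovanadate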
Beacon interf DR: shows spectral interference in the DNMT1 beacon assay; molecular beacon fluorescence, spectral interference counter-screen; 200 tested, under 10 active; shares compounds with DNMT1 block; IC50, µM; call rule not given here
DNMT1 confirm: DNMT1 inhibition confirmation, single concentration | AID 602385 | shares compounds with DNMT1 block | 2,300 compounds, 8% hits | inhibition, % at 10 µM | DNMT1 molecular beacon HinP1I cleavage, fluorescence;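 active means average inhibition of at least 30% in the single-concentration confirmation test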
Beacon interf: shows spectral interference in the DNMT1 beacon assay | DNMT1 molecular beacon spectral interference counterscreen, fluorescence 485/520 | 2,300 compounds, 1% hits | shares compounds with DNMT1 block | activation (fluorescence interference), % at 10 µM;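 active means activation of at least 30% at 10 µM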;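 further: DNMT1 catalytic domain with a HinP1I cleavage step and a FAM/dabcyl DNA beacon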
STEP inh conf: STEP (human) phosphatase inhibition, single concentration confirmation. recombinant STEP, OMFP fluorogenic substrate, fluorescence. AID 623866. inhibition, % at 20 µM. shares compounds with STEP block. 520 compounds, 32% hits; call rule not given here;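 further: 0% = enzyme with substrate plus DMSO and 100% = substrate without enzyme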
* marks the source's active call; other numbers are inactive results; x = no result given.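 How the source made its calls, unless noted: active means inhibition of at least 30% at 20 µM; inactive means the rest.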

SMILES	Scp-1 inhibitor	LMPTP inh	SUMO1-SIM PPI	DNMT1 block	STEP block	Scp-1 conf	MG interference	Scp-1 Tm shift	STEP inh conf	others
O=C(N/N=C/c1cc(Br)c(Br)o1)c1cc2ccccc2o1	111.3*	45.0	7.3	19.7	56.0*	61.4*	-12.6	-9.6	2.8
O=C1c2cccc3cccc(c23)C(=O)N1c1ccc2ncccc2c1	101.4*	37.1	-27.1	3.8	100.2*	74.0*	-19.5	2.0	8.6
Cc1ccc2nc(Nc3ccc(C)c(C)c3)c3nncn3c2c1	-13.1	1.6	-5.2	0.2	3.1	x	x	x	x
CCc1cc(CNC(=O)c2ccc(OC3CCN(CCc4ccccc4)CC3)cc2)on1	74.5*	11.9	4.2	20.6	92.5*	64.8*	4.8	-3.0	-6.8
O=C(O)c1ccc(/C=N/NC(=O)c2cc(-c3ccc4c5c(cccc35)CC4)n[nH]2)cc1	76.3*	4.7	14.8	1.2	52.4*	66.7*	-14.2	-48.7	-8.9
Cc1cc(-c2onc(C)c2C(=O)O)no1	-8.9	-1.1	2.7	0.8	1.2	x	x	x	x
CC1=C(C(=O)OC(C)C)C(c2ccc(Cl)cc2)n2c(s/c(=C\c3ccc(OCC(=O)O)cc3)c2=O)=N1 (centres undefined)	56.5*	11.8	97.0*	85.7*	10.7	49.5*	-22.2	4.3	51.6*
CC(=O)Oc1ccc(Cn2c(C)c(C(=O)NCc3ccccc3C(F)(F)F)sc2=O)cc1	x	1.2	-3.9	-1.2	-1.8	x	x	x	x
FC(F)(F)c1ccc(Nc2nnnc3ccccc23)cc1	72.5*	51.1*	-8.2	-1.5	96.6*	61.7*	-13.4	-23.6	-7.8
O=C(NNC(=O)c1cc2cc3ccccc3nc2s1)c1cccc(Cl)c1	98.1*	62.9*	-2.5	78.4*	97.4*	72.6*	-12.6	-26.5	2.5	DNMT1 confirm=2.3;Beacon interf=1.1
COc1ccc(/C=N/N=C2/NC(=O)C(CC(=O)O)S2)cc1OCc1ccc(Cl)cc1Cl (centres undefined)	66.3*	4.4	17.1	7.2	79.8*	79.2*	-7.1	-10.3	34.7*
CCCCC(=O)Nc1ccc(C(=O)NNC(=O)c2ccc(C)c(Br)c2)cc1	101.6*	78.2*	26.4	81.2*	73.6*	70.6*	-26.9	-12.4	40.2*	DNMT1 confirm=4.5;Beacon interf=0.4
Cc1csc2c(=O)sc(NC(=O)c3cccs3)nc12	96.9*	68.6*	36.0	5.0	95.4*	62.6*	-15.9	-3.4	27.2
Cc1ccc2oc(-c3cc(NC(=O)c4ncn[nH]4)ccc3O)nc2c1	84.5*	42.7	15.1	49.6	78.3*	81.3*	-7.6	0.1	-1.0
CCCCn1c(N)c(-c2nc3ccccc3o2)c2c([N+](=O)[O-])nn(C)c(=O)c21	93.1*	54.6*	-7.3	86.8*	57.8*	68.1*	-8.2	2.7	22.9	DNMT1 confirm=0.3;Beacon interf=-1.5
O=C(O)c1ccc(COc2ccc3ccccc3c2/C=C2/NC(=O)N(c3ccccc3)C2=O)cc1	-14.9	0.9	1.0	-1.3	1.0	x	x	x	x
Cc1cc(=O)oc2cc(NC(=O)c3ccc(OC(F)F)cc3)ccc12	87.1*	41.2	-0.6	28.3	84.3*	79.5*	-11.8	-5.6	12.6
O=C(O)c1ccc(S(=O)(=O)c2ccccc2)cc1	-8.0	-0.1	-2.8	1.8	-4.1	x	x	x	x
COc1cccc(-c2cnc(C(O)c3c(C)cccc3C)[nH]2)c1 (centres undefined)	x	-0.3	9.9	-1.4	0.2	x	x	x	x
O=C(CCc1ccc(S(=O)(=O)N2CCOCC2)cc1)Nc1c(F)cccc1F	-2.2	-0.8	1.5	1.7	1.8	x	x	x	x
COc1ccc2cc(C(=O)Nc3ccc(F)cc3)sc(=O)c2c1OC	55.5*	38.3	-4.2	12.3	49.3*	41.2*	-22.4	-14.9	14.0
Cc1ccc([C@H]2C[C@@H](O)[C@H](n3cc(C4CC4)nn3)CN2CC2CCCCC2)cc1	x	2.5	-1.6	2.0	0.4	x	x	x	x
O=[N+]([O-])c1ccc(C=NNC(=S)NN=Cc2ccc([N+](=O)[O-])cc2)cc1	88.5*	75.0*	92.0*	87.6*	95.7*	55.4*	-13.9	12.1*	7.7	DNMT1 confirm=0.5;Beacon interf=-11.8
O=C(O)CSc1sc(=S)sc1SCC(=O)O	75.7*	0.6	-12.5	-2.0	58.3*	10.0	-11.5	x	13.7
O=C(N[C@H]1C/C=C\C[C@H](CC(=O)N(CCO)Cc2ccccc2)C(=O)N[C@@H](c2ccccc2)COC1=O)OCC1c2ccccc2-c2ccccc21	7.9	2.8	0.6	-10.8	1.1	x	x	x	x
SMILES	Scp-1 inhibitor	LMPTP inh	SUMO1-SIM PPI	DNMT1 block	STEP block	Scp-1 conf	MG interference	Scp-1 Tm shift	STEP inh conf	others
COc1ccccc1/C=C/C=N/NC(=O)c1ccccn1	-5.5	0.2	-15.0	3.3	1.3	x	x	x	x
NC(=O)c1cc2ccccc2o/c1=N\NC(=O)c1ccccc1O	102.8*	75.3*	-2.9	1.6	99.0*	79.5*	-3.0	-11.7	89.9*
CC1CCCC(C)N1C(=O)COC(=O)CCC(=O)c1ccc(F)cc1 (centres undefined)	-4.3	0.1	0.6	4.3	-0.7	x	x	x	x
COc1ccc2c(C)cc(SCC(=O)Nc3cc(C(N)=O)cc(C(N)=O)c3)nc2c1	49.9	0.1	-148.5	-2.4	19.8	x	x	x	x
O=[N+]([O-])c1ccc(/C=N/n2c(-c3cccnc3)n[nH]c2=S)cc1	60.0*	42.9	-20.4	4.3	55.7*	51.9*	-19.5	3.7	5.3
O=C(NCc1ccccc1)C1C(c2ccc3c(c2)OCO3)=Nc2ccccc2N1C(=O)c1ccco1 (centres undefined)	x	1.8	-19.3	x	x	x	x	x	x
CCOC(=O)c1sc2nc3c(SCC(=O)O)cc(C(=O)c4ccccc4O)cn3c(=O)c2c1C	52.5*	93.3*	101.7*	185.7*	98.2*	59.0*	-6.5	7.5*	97.6*	Beacon interf DR=>99;DNMT1 confirm=60.1*;Beacon interf=-2.3
O=[N+]([O-])c1ccc(O)c(Nc2ncnc3ccccc23)c1	98.5*	90.9*	-10.1	2.4	96.7*	80.7*	-4.6	2.6	36.0*
COc1ccccc1N1CCN(C(=O)c2ccc3[nH]c4c(c3c2)CCCC4)CC1	8.0	0.1	-3.0	-2.4	2.2	x	x	x	x
